The target of experiment [1] is T1, Opioid receptors; delta & kappa (Homo sapiens) (UniProt P41145+P41143). The experiment can be described thus: Ratio of (Ke) delta-opioid receptor to that of (Ke) kappa-opioid receptor. The experiment is classed as protein assay. The method, boiled down: (§1)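 Selectivity ratios taken from [35S]GTPγS antagonist values in CHO membranes expressing cloned human receptors (μ with DAMGO, δ with Cl-DPDPE, κ with U69,593), as μ/κ and δ/κ. Values are means of five or six experiments.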
T1 sequence (P41143 whole entry, looked up): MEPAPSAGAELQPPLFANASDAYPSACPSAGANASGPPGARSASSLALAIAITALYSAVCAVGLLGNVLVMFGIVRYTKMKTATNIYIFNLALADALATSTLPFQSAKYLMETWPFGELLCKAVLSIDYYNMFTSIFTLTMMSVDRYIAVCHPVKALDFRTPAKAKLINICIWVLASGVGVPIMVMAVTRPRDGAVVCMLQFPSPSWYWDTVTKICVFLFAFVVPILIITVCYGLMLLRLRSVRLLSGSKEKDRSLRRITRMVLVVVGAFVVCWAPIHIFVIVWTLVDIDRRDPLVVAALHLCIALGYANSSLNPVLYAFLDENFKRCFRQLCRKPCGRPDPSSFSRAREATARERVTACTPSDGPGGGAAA
T1 sequence (P41145 whole entry, looked up): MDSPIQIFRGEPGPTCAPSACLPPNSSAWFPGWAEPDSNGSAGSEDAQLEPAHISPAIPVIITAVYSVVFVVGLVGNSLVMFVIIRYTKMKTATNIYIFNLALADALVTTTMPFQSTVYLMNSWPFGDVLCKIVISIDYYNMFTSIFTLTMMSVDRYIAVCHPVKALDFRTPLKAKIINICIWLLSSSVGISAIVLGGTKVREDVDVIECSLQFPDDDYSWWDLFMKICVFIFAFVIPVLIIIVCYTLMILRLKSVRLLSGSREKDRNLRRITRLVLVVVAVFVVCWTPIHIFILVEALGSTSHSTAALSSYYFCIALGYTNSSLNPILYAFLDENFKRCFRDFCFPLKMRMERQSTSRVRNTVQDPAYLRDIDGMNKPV

The target in experiment [2] is T2, Mu-type opioid receptor (Homo sapiens, UniProt P35372). Put plainly: Binding affinity against cloned human Opioid receptor mu 1 transfected into chinese hamster ovary cells using [3H]DAMGO as radioligand. The experiment is classed as cell-based. The method, boiled down: (§2)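 Competition binding in CHO cells transfected with cloned human opioid receptors, using [3H]DAMGO (μ), [3H]Cl-DPDPE (δ) and [3H]U69,593 (κ) as displaced radioligands. Hill slopes were examined. Data are averages of two experiments, each run in triplicate.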
T2 sequence (P35372 whole entry): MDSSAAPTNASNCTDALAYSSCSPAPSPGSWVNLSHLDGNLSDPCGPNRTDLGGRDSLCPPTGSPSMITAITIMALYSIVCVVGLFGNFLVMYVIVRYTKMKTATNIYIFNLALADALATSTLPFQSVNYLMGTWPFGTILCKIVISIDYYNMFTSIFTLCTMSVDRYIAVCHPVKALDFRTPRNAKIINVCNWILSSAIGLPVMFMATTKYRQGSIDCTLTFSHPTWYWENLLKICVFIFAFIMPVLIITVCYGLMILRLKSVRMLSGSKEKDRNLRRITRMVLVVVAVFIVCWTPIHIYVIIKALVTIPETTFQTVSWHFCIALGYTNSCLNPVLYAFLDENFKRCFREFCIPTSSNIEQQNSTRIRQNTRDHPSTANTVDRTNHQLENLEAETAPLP

Experiment [3] has as its target T3, Kappa-type opioid receptor (Homo sapiens, UniProt P41145). Put plainly: Antagonistic activity against cloned human Opioid receptor kappa 1 using U69,593 as ligand in [35S]GTP-gamma-S, assay. It is filed as functional. (Binding of GTPγS marks nucleotide exchange on a G protein.)
Experiment [4] has as its target T2, Mu-type opioid receptor. The experiment can be described thus: Antagonistic activity against cloned human Opioid receptor mu 1 using DAMGO as ligand in [35S]GTP-gamma-S, assay. It is filed as functional.
Experiment [5] addresses T4, Opioid receptors; mu & kappa (Homo sapiens) (UniProt P41145+P35372). Put plainly: Ratio of (Ki) mu-opioid receptor to that of (Ki) kappa-opioid receptor. It is filed as protein assay. The method, boiled down: (§3)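 Ki ratios μ/κ and δ/κ from competition binding in CHO cells with cloned human receptors, displacing [3H]DAMGO, [3H]Cl-DPDPE or [3H]U69,593. Data are averages of two experiments, each run in triplicate.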

The target in experiment [6] is T4, Opioid receptors; mu & kappa (Homo sapiens). The experiment can be described thus: Ratio of (Ke) mu-opioid receptor to that of (Ke) kappa-opioid receptor. It is filed as protein assay. A digest of the protocol:
as §1

Experiment [7] concerns the target T5, Delta-type opioid receptor (Homo sapiens, UniProt P41143). Put plainly: Binding affinity against cloned human Opioid receptor delta 1 transfected into chinese hamster ovary cells using [3H]Cl-DPDPE as radioligand. It is filed as cell-based. A digest of the protocol: as §2
The target in experiment [8] is T1, Opioid receptors; delta & kappa (Homo sapiens). The experiment can be described thus: Ratio of (Ki) delta-opioid receptor to that of (Ki) kappa-opioid receptor. The experiment is classed as protein assay. The method, boiled down:
as §3

For experiment [9], the target named is T5, Delta-type opioid receptor. The experiment can be described thus: Antagonistic activity against cloned human Opioid receptor delta 1 using DPDPE as ligand in [35S]GTP-gamma-S, assay. It is filed as functional.
Experiment [10] concerns the target T3, Kappa-type opioid receptor. Put plainly: Binding affinity against cloned human Opioid receptor kappa 1 transfected into chinese hamster ovary cells using [3H]U-69593 as radioligand. It is filed as cell-based. The method, boiled down:
as §2

pKi: −log10 of the molar value.

Usually pKi stands for the negative decadic logarithm of the Ki, by convention in mol/L.

T3 sequence (P41145 whole entry): as the sequence (P41145 whole entry, looked up) above
T5 sequence (P41143 whole entry): as the sequence (P41143 whole entry, looked up) above
T4 sequence (P35372 whole entry, looked up): as the sequence (P35372 whole entry) above
T4 sequence (P41145 whole entry, looked up): as the sequence (P41145 whole entry, looked up) above

As to `CCC/N=C(\NCCC)Nc1ccc2[nH]c3c(c2c1)C[C@@]1(O)[C@H]2Cc4ccc(O)c5c4[C@@]1(CCN2CC1CC1)[C@H]3O5`, the Ratio in experiment [1] was 9; in experiment [5] it was 4; in experiment [6], 18; in experiment [8], 3. The pKi is 8.01 at Mu-type opioid receptor [2], 8.07 in experiment [7] and 8.57 in experiment [10]. The results for the Ke (in experiment [3]; on Mu-type opioid receptor [4]; in experiment [9]) were 0.26 nM, 4.59 nM and 2.43 nM, respectively.

Regarding `N/C(=N\CCc1ccc2[nH]c3c(c2c1)C[C@@]1(O)[C@H]2Cc4ccc(O)c5c4[C@@]1(CCN2CC1CC1)[C@H]3O5)NCc1ccc(N)cc1`, the Ratio in [1] was 4; in experiment [5], 8; in experiment [6], 6; in [8], 5. Further, the pKi at Mu-type opioid receptor [2] was 8.11; in [7], 8.30; in [10] it was 9.02. In addition, the figures for the Ke (in experiment [3]; at Mu-type opioid receptor [4]; in [9]) were 0.25 nM, 1.57 nM and 0.95 nM, respectively.

For the compound `N/C(=N/Cc1ccc([N+](=O)[O-])cc1)Nc1ccc2[nH]c3c(c2c1)C[C@@]1(O)[C@H]2Cc4ccc(O)c5c4[C@@]1(CCN2CC1CC1)[C@H]3O5`, the Ratio in experiment [1] was determined as 93; in experiment [5] it was 16; in experiment [6], 21; in [8], 60. The pKi on Mu-type opioid receptor [2] is 7.58; in experiment [7], 7.02; in experiment [10], 8.79. Also, the figures for the Ke (in [3]; on Mu-type opioid receptor [4]; in [9]) were 0.18 nM, 3.71 nM and 16.7 nM, respectively.

On to `N=C(N)NCc1ccc2[nH]c3c(c2c1)C[C@@]1(O)[C@H]2Cc4ccc(O)c5c4[C@@]1(CCN2CC1CC1)[C@H]3O5`, for which the Ratio is 389 in experiment [1], 205 in [5], 81 in experiment [6] and 389 in [8]. The figures for the pKi (at Mu-type opioid receptor [2]; in experiment [7]; in experiment [10]) were 7.43, 7.15 and 9.74, respectively. Also, the Ke in experiment [3] turned out to be 0.04 nM; at Mu-type opioid receptor [4] it was 3.23 nM; in experiment [9] it was 15.5 nM.

For the compound `N/C(=N/Cc1cccc(O)c1)Nc1ccc2[nH]c3c(c2c1)C[C@@]1(O)[C@H]2Cc4ccc(O)c5c4[C@@]1(CCN2CC1CC1)[C@H]3O5`, the Ratio in [1] amounted to 33; in experiment [5], 5; in experiment [6], 33; in experiment [8], 6. In addition, the pKi on Mu-type opioid receptor [2] was 7.85; in [7], 7.75; in [10], 8.56. For the same compound, the Ke in experiment [3] was determined as 0.13 nM; at Mu-type opioid receptor [4], 4.28 nM; in [9] it was 4.35 nM.

Take `CCCC/N=C(\NCCCC)NCCc1ccc2[nH]c3c(c2c1)C[C@@]1(O)[C@H]2Cc4ccc(O)c5c4[C@@]1(CCN2CC1CC1)[C@H]3O5`: the Ratio in experiment [1] was 3; in [5], 1.5; in experiment [6] it was 12; in experiment [8], 1.5. The pKi was 8.10 on Mu-type opioid receptor [2], 8.17 in [7] and 8.32 in [10]. In addition, the Ke was determined as 0.39 nM in [3], 4.62 nM at Mu-type opioid receptor [4] and 1.05 nM in [9].

For `N/C(=N/Cc1ccccc1)Nc1ccc2[nH]c3c(c2c1)C[C@@]1(O)[C@H]2Cc4ccc(O)c5c4[C@@]1(CCN2CC1CC1)[C@H]3O5`, the Ratio in [1] came out at 68; in experiment [5] it was 12; in experiment [6] it was 24; in experiment [8], 31. Further, the pKi at Mu-type opioid receptor [2] was 7.98; in experiment [7], 7.57; in experiment [10], 9.07. The Ke in experiment [3] worked out at 0.06 nM; at Mu-type opioid receptor [4], 1.41 nM; in [9], 4.09 nM.

On to `N=C(N)NCCc1ccc2[nH]c3c(c2c1)C[C@@]1(O)[C@H]2Cc4ccc(O)c5c4[C@@]1(CCN2CC1CC1)[C@H]3O5`, for which the Ratio was determined as 2 in [1], 12 in experiment [5], 3 in experiment [6] and 10 in experiment [8]. Also, the pKi on Mu-type opioid receptor [2] is 8.24; in [7], 8.31; in experiment [10], 9.31. The Ke in [3] amounted to 0.4 nM; on Mu-type opioid receptor [4], 1.25 nM; in experiment [9], 0.88 nM.

On to `N/C(=N/Cc1ccc(Cl)cc1)Nc1ccc2[nH]c3c(c2c1)C[C@@]1(O)[C@H]2Cc4ccc(O)c5c4[C@@]1(CCN2CC1CC1)[C@H]3O5`, for which the Ratio in experiment [1] stood at 55; in [5] it was 45; in [6] it was 37; in experiment [8], 129. Also, the pKi was 7.53 at Mu-type opioid receptor [2], 7.07 in [7] and 9.18 in experiment [10]. Further, the Ke in experiment [3] worked out at 0.14 nM; on Mu-type opioid receptor [4], 5.24 nM; in [9] it was 7.67 nM.

In the case of `N/C(=N/Cc1ccc(N)cc1)Nc1ccc2[nH]c3c(c2c1)C[C@@]1(O)[C@H]2Cc4ccc(O)c5c4[C@@]1(CCN2CC1CC1)[C@H]3O5`, the Ratio in experiment [1] was found to be 120; in experiment [5], 13; in [6], 14; in experiment [8], 68. Further, the figures for the pKi (at Mu-type opioid receptor [2]; in experiment [7]; in experiment [10]) were 8.10, 7.62 and 9.20, respectively. The figures for the Ke (in experiment [3]; at Mu-type opioid receptor [4]; in experiment [9]) were 0.09 nM, 1.22 nM and 10.8 nM, respectively.

On to `N/C(=N/Cc1ccc(O)cc1)Nc1ccc2[nH]c3c(c2c1)C[C@@]1(O)[C@H]2Cc4ccc(O)c5c4[C@@]1(CCN2CC1CC1)[C@H]3O5`, for which the Ratio in [1] turned out to be 183; in [5], 4.5; in [6], 127; in [8], 13. Moreover, the pKi was 7.83 on Mu-type opioid receptor [2], 7.38 in [7] and 8.49 in [10]. Moreover, the Ke turned out to be 0.1 nM in [3], 12.7 nM at Mu-type opioid receptor [4] and 18.3 nM in [9].

`CCCC/N=C(\NCCCC)Nc1ccc2[nH]c3c(c2c1)C[C@@]1(O)[C@H]2Cc4ccc(O)c5c4[C@@]1(CCN2CC1CC1)[C@H]3O5`: the Ratio in [1] amounted to 12; in [5], 3; in experiment [6] it was 13; in [8] it was 2. In addition, the figures for the pKi (on Mu-type opioid receptor [2]; in experiment [7]; in experiment [10]) were 7.74, 7.82 and 8.16, respectively. The Ke in experiment [3] turned out to be 0.44 nM; at Mu-type opioid receptor [4] it was 5.66 nM; in [9], 5.24 nM.

As for `CCCN/C(=N\CC1CC1)Nc1ccc2[nH]c3c(c2c1)C[C@@]1(O)[C@H]2Cc4ccc(O)c5c4[C@@]1(CCN2CC1CC1)[C@H]3O5`, the Ratio in experiment [1] amounted to 79; in [5] it was 9; in experiment [6] it was 41; in [8], 6.5. The results for the pKi (at Mu-type opioid receptor [2]; in experiment [7]; in experiment [10]) were 7.65, 7.81 and 8.62, respectively. Besides, the Ke was found to be 0.08 nM in experiment [3], 3.26 nM at Mu-type opioid receptor [4] and 6.31 nM in experiment [9].

Regarding `N/C(=N\CCc1ccc2[nH]c3c(c2c1)C[C@@]1(O)[C@H]2Cc4ccc(O)c5c4[C@@]1(CCN2CC1CC1)[C@H]3O5)NCc1ccc([N+](=O)[O-])cc1`, the Ratio was 8 in experiment [1], 4 in [5], 13 in [6] and 5 in experiment [8]. For the same compound, the pKi at Mu-type opioid receptor [2] is 8.04; in [7], 7.93; in experiment [10] it was 8.67. Also, the results for the Ke (in experiment [3]; at Mu-type opioid receptor [4]; in experiment [9]) were 0.17 nM, 2.2 nM and 1.34 nM, respectively.

In the case of `Oc1ccc2c3c1O[C@H]1c4[nH]c5ccc(N/C(=N/CC6CC6)NCc6ccccc6)cc5c4C[C@@]4(O)[C@@H](C2)N(CC2CC2)CC[C@]314`, the Ratio in experiment [1] came to 19; in [5], 4.5; in [6] it was 16; in experiment [8] it was 5. Besides, the pKi was 7.75 at Mu-type opioid receptor [2], 7.74 in experiment [7] and 8.41 in [10]. Also, the Ke is 0.17 nM in [3], 2.75 nM on Mu-type opioid receptor [4] and 3.28 nM in experiment [9].

For the compound `N/C(=N\CCc1ccc2[nH]c3c(c2c1)C[C@@]1(O)[C@H]2Cc4ccc(O)c5c4[C@@]1(CCN2CC1CC1)[C@H]3O5)NCc1ccccc1`, the Ratio amounted to 10 in experiment [1], 2 in experiment [5], 23 in [6] and 5 in [8]. In addition, the figures for the pKi (on Mu-type opioid receptor [2]; in experiment [7]; in [10]) were 8.45, 8.14 and 8.85, respectively. For the same compound, the Ke worked out at 0.13 nM in experiment [3], 2.94 nM on Mu-type opioid receptor [4] and 1.36 nM in [9].

Turning to `N/C(=N\CCc1ccc2[nH]c3c(c2c1)C[C@@]1(O)[C@H]2Cc4ccc(O)c5c4[C@@]1(CCN2CC1CC1)[C@H]3O5)NCc1ccc(Cl)cc1`, the Ratio in experiment [1] turned out to be 6; in [5], 3; in experiment [6] it was 11; in [8] it was 8. Moreover, the pKi is 8.11 at Mu-type opioid receptor [2], 7.72 in [7] and 8.62 in experiment [10]. Besides, the values for the Ke (in experiment [3]; on Mu-type opioid receptor [4]; in experiment [9]) were 0.23 nM, 2.61 nM and 1.48 nM, respectively.
